Compounds with a hit are over-represented: about 2.3% of the library has one in this group of screens.
ERp5 inh: inhibitors of ERp5-driven insulin aggregation, primary screen, biochemical, turbidity, absorbance 650 nm, single point; 350,000 tested, 0.05% active; 90 min; inhibition, % at 9.99 µM; AID 651711, 2012; Protein disulfide-isomerase A6 (Homo sapiens), Q15084;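 active = mean replicate inhibition above about 25%, with every replicate also reaching it, limit read from the data, passing the limit was not always enough; inconclusive = only one of those two criteria met; inactive = neither criterion met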
Target sequence (Q15084 whole entry, looked up): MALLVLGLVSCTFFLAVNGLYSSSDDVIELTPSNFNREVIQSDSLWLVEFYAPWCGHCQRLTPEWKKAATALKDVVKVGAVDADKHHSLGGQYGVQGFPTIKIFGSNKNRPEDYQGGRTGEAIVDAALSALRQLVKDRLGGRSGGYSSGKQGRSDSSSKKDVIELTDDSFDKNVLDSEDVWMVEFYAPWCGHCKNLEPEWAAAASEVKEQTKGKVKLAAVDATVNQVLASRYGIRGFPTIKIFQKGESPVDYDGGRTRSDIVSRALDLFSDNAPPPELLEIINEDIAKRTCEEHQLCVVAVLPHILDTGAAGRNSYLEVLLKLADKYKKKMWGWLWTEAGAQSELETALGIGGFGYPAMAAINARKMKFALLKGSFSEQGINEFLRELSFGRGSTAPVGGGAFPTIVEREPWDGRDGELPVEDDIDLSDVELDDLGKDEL
DENV2 CPE rescue: inhibitors of DENV2 cytopathic effect, primary screen, cell-based, plate reader, single concentration. DENV2-infected cells, cytopathic effect rescue. CPE inhibition, % at 9.99 µM. 350,000 tested, 1.7% active. AID 651640, 2012; in the data active = CPE inhibition above about 20%, passing the limit was not always enough; inconclusive = no clear call, values can overlap the other calls; tested in BHK-21 cells
PDI inh: inhibitors of human PDI, primary screen, biochemical, turbidity, single point, plate reader; Protein disulfide-isomerase (Homo sapiens), P07237; 350,000 tested, 0.052% active; PDI insulin aggregation turbidity, A650, 90 min; inhibition, % at 10 µM;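 active = mean inhibition across replicates of 30% or more, whatever share of single replicates reach that level; inconclusive = mean inhibition below 30% while every single replicate reaches 30%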
Cneo AK release: Cryptococcus neoformans cell lysis inducers, primary screen, AK release luminescence, single concentration | C. neoformans lysis, adenylate kinase release luminescence, 4 h; normalised: neutral wells 0, clomiphene wells 100 | lysis activity, % at 15 µM | 360,000 tested, 0.2% active;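 active = mean lysis activity across replicates of at least 80%, whatever share of replicates individually reach that level; inactive = mean lysis activity below 80%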
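Signal: Adenylate kinase release luminescence | Assay system: Log-phase Cryptococcus neoformans yeast cells | Input: Cells at 5 × 10^6 per mL | Buffer or medium: Fresh YPD growth medium | Compound: Single dose | Schedule: Static 4 h at 37 °C with compound, 1 h detection | Controls: Clomiphene | Read-out: Luminescence rise reflecting yeast cell lysis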
Statin myotox sup: suppressors of statin myotoxicity in C2C12 myotubes, primary screen, cell-based, single point, plate reader | C2C12 myotubes + simvastatin, ATP luminescence, 48 h; scaled: DMSO 0, geranylgeraniol control 100 | rescue of ATP level, % at 7.49 µM | 330,000 tested, 0.78% active | AID 602340, 2012;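 active = mean ATP rescue above about 67%, or every replicate alone reaching that limit, limit read from the data, passing the limit was not always enough; inconclusive = no clear call, values can overlap the other calls; inactive = mean under the limit and some replicate under it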;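 also: myotubes were challenged with 10 µM simvastatin during compound exposure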
F508del corr: F508del CFTR correction, initial screen, CFBE line, single point | CFBE cells, YFP halide quenching; stimulated with forskolin plus potentiator P3; % fluorescence drop versus neutral controls | activity (quench increase), % at 7.58 µM | 350,000 tested, 0.36% active | AID 720511, 2013;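 active = mean added fluorescence quench of at least 8% versus neutral control, with both replicates also reaching 8%; inconclusive = only one of the mean or replicate conditions met; inactive = mean below 8% and not both replicates reaching 8%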;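 also: cells transiently co-express mutant CFTR-F508del with the halide-sensitive YFP; corrector assay measuring rescue of mutant channel to the surface after 24 h compound exposure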
Hits are given with their value; 0 = inactive; ? = inconclusive; - = no result shown; ! = a repeat was not active.

SMILES	ERp5 inh	DENV2 CPE rescue	PDI inh	Cneo AK release	Statin myotox sup	F508del corr
COc1ccc(NC(=O)Nc2ccc3c(c2)C(=O)N([C@H](C)CO)C[C@H](C)[C@@H](CN(C)CC2CCCCC2)OCCCC[C@@H](C)O3)cc1	0	0	-	0	0	0
CCCC(CCC(=O)Nc1ccc(C(=O)OCC)cc1)C(=O)O (stereo not given)	-	-	0	0	105.5	-
CCOC(=O)C1=NN(c2ccc(OC)cc2)C2C(=O)N(c3ccccc3OC)C(=O)C12 (stereo not given)	0	0	0	-	-	0
COc1ccc(NC(=O)N(C)C[C@H]2OCCCC[C@@H](C)Oc3ccc(N(C)C)cc3C(=O)N([C@H](C)CO)C[C@H]2C)cc1	0	0	-	112	0	0
O=C(CSc1nc(-c2ccco2)cc(C(F)(F)F)n1)NCCc1ccccc1	-	-	0	-	89	-
C[C@H](CO)N1C[C@H](C)[C@H](CN(C)C(=O)c2ccc3c(c2)OCO3)Oc2cc(C#Cc3ccccc3F)ccc2S1(=O)=O	0	0	-	0	0	8.8
CCOC(=O)c1c(NC(=O)CC(C)C)sc(C(C)=O)c1C	-	-	0	0	0	-
O=C(Nc1ccc2nn(-c3ccccc3)nc2c1)c1cccnc1	-	-	0	0	130	-
O=C(C1=C[C@H](c2ccc3c(c2)OCO3)C[C@H](OCCCCO)O1)N1CCN(Cc2ccc3c(c2)OCO3)CC1	0	44.1	0	0	0	0
N#Cc1cccnc1N1CCN(C(=O)c2ccccc2)CC1	0	52	0	0	0	0
COc1ccc2c3c([nH]c2c1)[C@H](CO)N(C(=O)c1ccncc1)CC31CN(C(=O)Nc2cccc(F)c2)C1	0	0	-	-	-	0
COc1ccc(NC(=O)COC(=O)CNS(=O)(=O)c2ccccc2)cc1OC	0	0	0	-	-	14
CC(C)(C)OC(=O)N1CCC(NC(=O)c2nc[nH]c2C(=O)NCC(=O)OCc2ccccc2)CC1	0	38	0	0	0	0
CC(=O)NCCNc1nc(NCc2cccs2)nc2ccsc12	0	70.9	0	0	0	0
C#CCOCCOCCOCCNc1nc(N2CCN(C(=O)[C@H](CC(N)=O)n3cc(C(N)[C@H](C)CC)nn3)CC2)nc(N2CCN(C(=O)[C@H](CC(N)=O)n3cc(C(N)[C@@H](C)CC)nn3)CC2)n1 (stereo not given in full)	0	21	0	0	0	0
CN(CCOc1ccc(Cl)cc1)C(=O)c1cccc(S(=O)(=O)N2CCN(c3ccccc3)CC2)c1	0	0	0	0	0	8.6
O=S(=O)(N/N=C\c1ccc(-c2ccccc2Cl)o1)c1ccccc1	-	-	0	0	118	-
CN(c1ccccc1C(=O)N1CCCC1)S(C)(=O)=O	-	-	0	0	99.7	-
O=C1N(Cc2ccccc2)Cc2ccccc2[C@H]2OC(c3ccc(OCCCO)cc3)=N[C@@]12Cc1ccccc1	0	0	-	0	-	0
N#Cc1cc2cc3c(cc2nc1Cl)OCCO3	0	41	0	-	0	0
O=C(CCN1CCCCC1)N[C@H]1CC[C@@H](CCNS(=O)(=O)c2ccc(F)cc2)O[C@H]1CO	0	25.3	-	0	0	0
Cc1nc2nc(CSc3nnc(C)s3)cc(=O)n2[nH]1	0	0	0	0	107!	0
C[C@H]1CCCCO[C@H](CN(C)Cc2ccc(C(F)(F)F)cc2)[C@@H](C)CN([C@@H](C)CO)C(=O)c2cc(NS(=O)(=O)c3cn(C)cn3)ccc2O1	0	0	-	0	-	0
C[C@@H]1CN([C@@H](C)CO)C(=O)Cc2cc(NC(=O)Nc3ccc4c(c3)OCO4)ccc2O[C@H]1CN(C)Cc1ccccc1	0	0	-	0	0	0
C[C@H]1CN([C@@H](C)CO)C(=O)c2cc(NC(=O)C3CCCCC3)ccc2O[C@@H]1CN(C)S(C)(=O)=O	0	0	-	0	0	0
SMILES	ERp5 inh	DENV2 CPE rescue	PDI inh	Cneo AK release	Statin myotox sup	F508del corr
COCC(=O)N1C[C@H](C)[C@@H](OC)CN(C)C(=O)c2ccc(NC(=O)Nc3ccccc3)cc2OC[C@@H]1C	-	0	-	-	-	0
CCCN1C[C@H](C)[C@@H](OC)CN(C)C(=O)c2ccc(NS(=O)(=O)c3ccccc3)cc2OC[C@H]1C	0	0	-	0	0	0
CC(=O)/C(C#N)=C1\NC(=O)C(Cc2ccccc2)S1 (stereo not given)	-	-	0	0	-	-
COc1cccc(Nc2nc(-c3sc(NC(=O)c4ccccc4)nc3C)cs2)c1	0	?	0	0	0	9.1
C[C@@H]1CN([C@H](C)CO)C(=O)Cc2cc(NS(=O)(=O)c3ccc(Cl)cc3)ccc2O[C@@H]1CN(C)C(=O)Nc1ccccc1	0	27	-	0	0	0
COc1ccc(CCNC(=O)c2ccc(N3CCCC3=O)cc2)cc1	-	-	0	0	114	-
O=C(O)C1=C[C@H](c2ccc3c(c2)Cc2ccccc2-3)C[C@H](OCCCCO)O1	0	0	-	0	-	0
COc1ccc(C)cc1NC(=O)C(c1ccccc1)N1CCN(CC(=O)N2CCOCC2)CC1 (stereo not given)	0	28.0	0	0	0	0
C[C@H](CO)N1C[C@H](C)[C@@H](CN(C)C(=O)Nc2ccccc2)OCCCC[C@H](C)Oc2ccc(NC(=O)Cc3ccccc3)cc2C1=O	0	0	-	0	-	0
CC(C)NC(=O)N(C)C[C@@H]1OCCCC[C@H](C)Oc2ccc(NC(=O)c3ccccc3)cc2C(=O)N([C@H](C)CO)C[C@H]1C	0	0	-	90.9	-	0
Cc1ccc(Nc2c(-c3ccco3)nc3ccccn23)cc1	0	75	0	0	-	0
N#Cc1nc(-c2ccco2)oc1NCCCn1ccnc1	-	-	0	-	129.3	-
O=C(C[C@H]1C=C[C@H](NS(=O)(=O)c2ccc(F)cc2)[C@H](CO)O1)N1CCC(Cc2ccccc2)CC1	0	0	-	0	0	0
C[C@H]1CN([C@@H](C)CO)C(=O)c2cc(NC(=O)Nc3ccc(C(F)(F)F)cc3)ccc2O[C@@H]1CN(C)Cc1ccccc1	0	0	-	0	0	0
COc1ccc(C#Cc2ccc([C@@H]3[C@@H](CO)N4C(=O)CN(C(=O)c5ccncc5)C[C@@H]34)cc2)cc1	0	38	-	-	-	0
CC(C)CCNC(=O)C(=O)Nc1ccc2c(c1)N(S(=O)(=O)c1cccs1)CCC2	0	0	0	-	0	12.1
CN(C)CC(=O)N[C@H]1CC[C@H](CCn2cc(C3CCCCC3)nn2)O[C@H]1CO	0	41	-	0	0	0
C[C@@H]1CN([C@@H](C)CO)C(=O)c2cc(NS(=O)(=O)c3cn(C)cn3)ccc2O[C@@H](C)CCCCO[C@H]1CN(C)Cc1ccncc1	0	69.9	-	0	-	0
CC(C)C(NC(=O)C1CCCCC1)C(=O)Nc1ccncc1 (stereo not given)	-	-	0	0	124	-
CCNC(=O)C[C@@H]1CC[C@H](NC(=O)NC2CCCCC2)[C@@H](CO)O1	0	0	-	0	0	0
CO[C@@H]1CN(C)C(=O)c2ccc(NC(=O)Cc3ccccc3)cc2OC[C@@H](C)N(C)C[C@@H]1C	0	0	-	0	0	0
